The results in this text go back to ChEMBL document CHEMBL4825663 (J Med Chem, 2021).

The nature of data set [1]: Toxicity in Sprague-Dawley rat at 2000 mg/kg, po administered as single dose and measured upto 13 weeks. The class given is organism-based. The note with it: in vivo, 2184 h.
Data set [2] in a line: Drug distribution in Sprague-Dawley rat brain. The class given is ADME, tissue-based. The settings on record: in vivo.
The nature of data set [3]: Aqueous solubility of compound at pH 3.8. The class given is physicochemical. The note with it: aqueous solution.
In data set [4] the target is T1, Organic anion transporter 3 (Homo sapiens, UniProt Q8TCC7).
T1 sequence (Q8TCC7 whole entry): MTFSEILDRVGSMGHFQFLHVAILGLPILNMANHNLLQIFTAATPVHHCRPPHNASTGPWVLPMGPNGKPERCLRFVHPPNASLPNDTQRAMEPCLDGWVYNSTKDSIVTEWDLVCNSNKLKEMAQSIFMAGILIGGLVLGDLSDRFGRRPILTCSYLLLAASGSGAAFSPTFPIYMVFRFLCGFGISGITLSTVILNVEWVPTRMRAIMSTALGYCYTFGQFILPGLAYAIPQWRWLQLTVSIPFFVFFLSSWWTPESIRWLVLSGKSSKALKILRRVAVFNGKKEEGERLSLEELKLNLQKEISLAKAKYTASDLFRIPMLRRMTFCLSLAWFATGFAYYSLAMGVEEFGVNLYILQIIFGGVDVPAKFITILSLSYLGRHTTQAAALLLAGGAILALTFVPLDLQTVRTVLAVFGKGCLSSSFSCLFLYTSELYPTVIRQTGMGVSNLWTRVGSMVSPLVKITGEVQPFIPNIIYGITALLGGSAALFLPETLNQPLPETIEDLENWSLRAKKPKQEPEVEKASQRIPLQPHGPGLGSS
Nature of the data set: Inhibition of human OAT3 assessed as reduction in intracellular probe substrate accumulation upto 100 uM by microplate scintillation counter analysis relative to control. The class given is cell-based. An outline of the steps:
(§1)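 Cellular uptake-inhibition assays used Chinese hamster ovary, HEK293 or MDCKII cells stably expressing the respective human SLC transporter, run alongside the corresponding control cells. Inhibitor was tested at concentrations up to 100 μM.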

Data set [5] concerns the target T2, Multidrug and toxin extrusion protein 2 (Homo sapiens, UniProt Q86VL8).
T2 sequence (Q86VL8 whole entry): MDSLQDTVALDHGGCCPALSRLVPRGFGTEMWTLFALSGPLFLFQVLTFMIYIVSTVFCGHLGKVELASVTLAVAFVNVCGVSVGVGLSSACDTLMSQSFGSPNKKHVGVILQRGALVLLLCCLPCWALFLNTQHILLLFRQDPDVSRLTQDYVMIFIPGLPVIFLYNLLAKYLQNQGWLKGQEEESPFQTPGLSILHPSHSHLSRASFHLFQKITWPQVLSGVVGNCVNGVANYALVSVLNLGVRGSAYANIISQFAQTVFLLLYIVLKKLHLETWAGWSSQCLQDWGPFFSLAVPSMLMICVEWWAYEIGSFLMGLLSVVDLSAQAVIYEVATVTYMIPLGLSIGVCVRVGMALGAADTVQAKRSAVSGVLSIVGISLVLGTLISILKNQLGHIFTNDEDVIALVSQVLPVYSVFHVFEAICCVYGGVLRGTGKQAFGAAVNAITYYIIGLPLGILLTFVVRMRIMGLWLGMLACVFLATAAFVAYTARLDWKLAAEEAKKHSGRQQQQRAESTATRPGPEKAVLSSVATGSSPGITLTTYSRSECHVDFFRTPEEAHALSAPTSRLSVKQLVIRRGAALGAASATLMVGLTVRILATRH
Put plainly: Inhibition of human MATE2K assessed as reduction in intracellular probe substrate accumulation upto 100 uM by microplate scintillation counter analysis relative to control. The class given is cell-based. An outline of the steps:
as §1

Data set [6] in a line: Drug distribution in Sprague-Dawley rat bile. The class given is ADME, tissue-based. The note with it: in vivo.
The target of data set [7] is ATP-binding cassette sub-family C member 2 (Homo sapiens, UniProt Q92887). Put plainly: Inhibition of sulfasalazine-stimulated MRP2 ATPase activity (unknown origin) in presence of GSH.
Data set [8] in a line: Apparent permeability from apical to basolateral side in MDCK-II cells after 120 mins by LC-MS/MS analysis. The class given is ADME, cell-based, Canis lupus familiaris. The note with it: dog.
A short description of data set [9]: Toxicity in Sprague-Dawley rat at 200 mg/kg, po administered as repeated dose and measured upto 13 weeks. The class given is organism-based. The settings on record: in vivo, 2184 h.
A short description of data set [10]: Oral bioavailability in Sprague-Dawley rat at 20 mg/kg measured upto 24 hrs by LC-MS/MS analysis. The class given is ADME, organism-based. The settings on record: in vivo.
Data set [11] is described as follows: Ratio of drug concentration in BALB/c mouse stomach to plasma at 20 mg/kg, po measured upto 24 hrs in presence of 10 mg/kg encequidar by LC-MS/MS analysis. The class given is ADME, organism-based.
Data set [12] concerns MDA-MB-231. Put plainly: Antitumor activity against human MDA-MB-231 cells xenografted in athymic nude mouse assessed as reduction in median number of days for tumor to reach two tumor mass doubling at 12 mg/kg, iv administered every other day for 4 doses and monitored for 70 to 82 days (reference value: 13.1 day). The class given is functional. The note with it: time 70-82 day.

The nature of data set [13]: Ratio of drug concentration in BALB/c mouse small intestine to plasma at 20 mg/kg, po measured upto 24 hrs in presence of 10 mg/kg encequidar by LC-MS/MS analysis. The class given is ADME, organism-based.
Another data set concerns NCI-H460. Put plainly: Antitumor activity against human NCI-H460 cells xenografted in athymic nude mouse assessed as median tumor growth delay at 50 mg/kg, po administered every other day for 4 doses in presence of 20 mg/kg encequidar and monitored for 48 days. The class given is functional. The settings on record: time 48 day. An outline of the steps:
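Female athymic NCr-nu mice bearing subcutaneous NCI-H460 human lung tumor xenografts. Paclitaxel (30, 40 or 50 mg/kg) and the P-gp inhibitor (12, 16 or 20 mg/kg; ratio 2.5:1) given together as one oral gavage solution every other day for four doses. IV paclitaxel (18 and 24 mg/kg) on the same schedule for comparison. Tumor weights and body weights followed for 48 days after implantation. Read-out: median tumor growth delay.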

The test system of data set [14] is MDA-MB-231. Put plainly: Antitumor activity against human MDA-MB-231 cells xenografted in athymic nude mouse assessed as reduction in median number of days for tumor to reach two tumor mass doubling at 40 mg/kg, po administered every other day for 4 doses in presence of 16 mg/kg encequidar and monitored for 70 to 82 days (reference value: 13.1 day). The class given is functional. The note with it: time 70-82 day.

Data set [15] can be described thus: Drug excretion in dog bile at 6 mg/kg, po in presence of 3 mg/kg encequidar. The class given is ADME, organism-based, Canis lupus familiaris. The settings on record: in vivo.
Data set [16] in a line: Drug distribution in Sprague-Dawley rat kidney at 20 mg/kg, po measured upto 168 hrs in presence of 10 mg/kg encequidar by LC-MS/MS analysis. The class given is ADME, organism-based. The settings on record: in vivo.
A short description of data set [17]: Ratio of drug concentration in BALB/c mouse lung to plasma at 20 mg/kg, po measured upto 24 hrs in presence of 10 mg/kg encequidar by LC-MS/MS analysis. The class given is ADME, organism-based.
The test system of the next data set is HT-29. Nature of the data set: Antitumor activity against human HT-29 cells xenografted in athymic nude mouse assessed as reduction in tumor growth at 40 mg/kg, po in presence of 20 mg/kg encequidar. The arrangement: scale not given: the % may be the effect or the level left. The class given is functional.
Data set [18] concerns MDA-MB-231. Put plainly: Antitumor activity against human MDA-MB-231 cells xenografted in athymic nude mouse assessed as reduction in tumor growth at 40 mg/kg, po administered every other day for 4 doses in presence 16 mg/kg encequidar and monitored for 70 to 82 days. The class given is functional, organism-based. The note with it: time 70-82 day.
Data set [19] in a line: Drug metabolism in dog plasma assessed as metabolic ratio of 3-p-hydroxypaclitaxel at 6 mg/kg, po in presence of 3 mg/kg encequidar. The class given is ADME, organism-based, Canis lupus familiaris. The note with it: in vivo.

Molecules are shown by their SMILES. Values after ≈ are worked out from the molar mass of the structure shown. Active and inactive are the calls of the source. The calls are words filed in the database; no cut-off is given here.

Chain of ATP-binding cassette sub-family C member 2 (Q92887 whole entry): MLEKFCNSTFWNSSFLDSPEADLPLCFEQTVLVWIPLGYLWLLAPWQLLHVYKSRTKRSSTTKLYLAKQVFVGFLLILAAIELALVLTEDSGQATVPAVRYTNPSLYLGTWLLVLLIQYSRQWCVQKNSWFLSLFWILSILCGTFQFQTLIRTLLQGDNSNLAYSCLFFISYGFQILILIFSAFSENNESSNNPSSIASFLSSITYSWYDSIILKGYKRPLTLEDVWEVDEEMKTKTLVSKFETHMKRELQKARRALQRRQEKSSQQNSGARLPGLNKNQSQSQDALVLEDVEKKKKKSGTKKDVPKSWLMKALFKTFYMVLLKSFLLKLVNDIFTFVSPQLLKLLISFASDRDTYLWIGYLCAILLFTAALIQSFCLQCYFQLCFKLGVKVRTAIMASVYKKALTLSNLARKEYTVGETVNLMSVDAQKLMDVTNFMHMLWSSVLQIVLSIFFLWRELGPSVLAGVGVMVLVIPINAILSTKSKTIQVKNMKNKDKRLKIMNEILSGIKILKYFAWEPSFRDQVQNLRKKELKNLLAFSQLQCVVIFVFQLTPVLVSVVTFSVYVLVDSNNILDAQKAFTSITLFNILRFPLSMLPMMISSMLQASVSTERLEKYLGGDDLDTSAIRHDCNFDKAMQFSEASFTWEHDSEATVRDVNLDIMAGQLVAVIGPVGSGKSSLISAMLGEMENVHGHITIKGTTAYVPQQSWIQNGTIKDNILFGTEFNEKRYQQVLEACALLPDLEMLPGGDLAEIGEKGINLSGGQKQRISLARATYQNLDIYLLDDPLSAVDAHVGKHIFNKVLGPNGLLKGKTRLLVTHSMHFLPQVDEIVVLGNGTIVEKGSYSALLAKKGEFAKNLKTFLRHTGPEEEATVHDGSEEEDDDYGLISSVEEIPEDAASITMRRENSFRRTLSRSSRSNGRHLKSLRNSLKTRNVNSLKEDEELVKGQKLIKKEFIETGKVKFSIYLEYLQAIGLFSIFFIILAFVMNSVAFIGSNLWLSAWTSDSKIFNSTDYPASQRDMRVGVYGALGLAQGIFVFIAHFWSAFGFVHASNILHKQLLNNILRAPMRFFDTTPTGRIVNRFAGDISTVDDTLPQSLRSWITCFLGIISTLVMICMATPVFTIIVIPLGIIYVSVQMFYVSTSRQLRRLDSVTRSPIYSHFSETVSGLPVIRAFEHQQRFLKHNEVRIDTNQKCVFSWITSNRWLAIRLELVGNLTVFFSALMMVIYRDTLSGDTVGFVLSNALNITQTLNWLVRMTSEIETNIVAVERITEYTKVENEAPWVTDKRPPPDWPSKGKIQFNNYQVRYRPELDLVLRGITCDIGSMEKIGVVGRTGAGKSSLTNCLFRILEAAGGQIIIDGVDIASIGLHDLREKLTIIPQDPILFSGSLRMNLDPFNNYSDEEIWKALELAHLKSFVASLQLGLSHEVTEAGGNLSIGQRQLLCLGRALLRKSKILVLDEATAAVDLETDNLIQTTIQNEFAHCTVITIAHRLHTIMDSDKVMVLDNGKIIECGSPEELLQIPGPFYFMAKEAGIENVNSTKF

For `COc1cc2c(cc1OC)CN(CCc1ccc(-n3nnc(-c4cc(OC)c(OC)cc4NC(=O)c4cc(=O)c5ccccc5o4)n3)cc1)CC2`, the Activity entry in data set [1] and in data set [9] was “Non-Toxic” throughout. The Drug uptake result was “Not Active” in data set [2] and “Active” in [6]. Further, the solubility in data set [3] worked out at 0.219 µg/mL (≈ 0.318 µM). The “inhibition (INH)” value in data set [4] and in [5] was less than 50% each time. Further, the IC50 in data set [7] was more than 100 µM. The Papp A→B at 2 h in data set [8] stood at 0.002 ×10⁻⁶ cm/s.
`CC(=O)O[C@H]1C(=O)[C@@]2(C)[C@H]([C@H](OC(=O)c3ccccc3)[C@]3(O)C[C@H](OC(=O)[C@H](O)[C@@H](NC(=O)c4ccccc4)c4ccccc4)C(C)=C1C3(C)C)[C@]1(OC(C)=O)CO[C@@H]1C[C@@H]2O` [PACLITAXEL]: in [10], the bioavailability was 3.4%. For the same compound, the Kp at 24 h in [11], in data set [13] and in data set [17] was more than 1 throughout. In addition, the Time in the data set with MDA-MB-231 [12] is 26.1 days; in the data set on NCI-H460 it was 12.7 days; with MDA-MB-231 [14], more than 69 days. Also, the Drug excretion result in data set [15] is on record as “Metabolite_Detected”. The Drug uptake result in data set [16] is reported as “Active”. Moreover, the Activity with HT-29 was determined as 94%. The result in the data set with MDA-MB-231 [18] was Active. Further, the Ratio in data set [19] is 0.01.
